According to ChEMBL document CHEMBL6092133, “Enhancing the therapeutic window for Spectinamide anti-tuberculosis Agents: Synthesis, Evaluation, and activation of phosphate prodrug 3408” (Bioorg Med Chem Lett, 2024):

How the values were obtained:
[1] = test system: Mycobacterium tuberculosis; assay: (§1) Antibacterial activity against Mycobacterium tuberculosis Erdman harboring pFCA-LuxAB plasmid infected in female BALB/c mouse model assessed as log reduction in bacterial burden in lung at 400 mg/kg, SC administered once daily for 12 days starting from day 7 and measured 3 days post last treatment relative to untreated control; type: functional; conditions: time 15 day
Summary of the method: (§2)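 BALB/c mice given a low-dose aerosol infection with M. tuberculosis Erdman pFCA-LuxAB. Dosing ran once daily for 12 consecutive days from day 7 post-infection: 10 mg/kg orally or 400 mg/kg, as the line states. Lung bacterial burden (log10 CFU) was compared with untreated control, six mice per group.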

[2] = Drug uptake in female BALB/c mouse plasma infected with Mycobacterium tuberculosis Erdman harboring pFCA-LuxAB plasmid at 400 mg/kg, SC measured after 15 mins; type: ADME, organism-based; conditions: in vivo, 0.25 h
Summary of the method: (§3)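 Plasma was sampled from infected BALB/c mice in the acute efficacy study 15 min and 8 h after a 400 mg/kg dose. Parent drug and prodrug levels were each quantified in the prodrug-treated and parent-treated groups.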

[3] = Drug uptake in female BALB/c mouse plasma infected with Mycobacterium tuberculosis Erdman harboring pFCA-LuxAB plasmid at 400 mg/kg, SC measured after 8 hrs; type: ADME, organism-based; conditions: in vivo; summary of the method: as §3
[4] = test system: Mycobacterium tuberculosis; assay: as §1, with “10” for “400”, “po” for “SC”; type: functional; conditions: time 15 day; summary of the method: as §2
[5] = (§4) Prodrug conversion in female BALB/c mouse plasma infected with Mycobacterium tuberculosis Erdman harboring pFCA-LuxAB plasmid assessed as 2-(5-chloropyridin-2-yl)-N-((2R,4R,4aS,5aR,6S,7S,8R,9S,9aR,10aS)-4a,7,9-trihydroxy-2-methyl-6,8-bis(methylamino)decahydro-2H-benzo[b]pyrano[2,3-e][1,4]dioxin-4-yl)acetamide formation at 400 mg/kg, SC measured after 15 mins; type: ADME, organism-based; conditions: in vivo, 0.25 h; summary of the method: as §3
[6] = as §4, with “8 hrs” for “15 mins”; type: ADME, organism-based; conditions: in vivo; summary of the method: as §3

| SMILES | log(activity) [1] | Drug uptake [2] | Drug uptake [3] | log(activity) [4] | Drug metabolism [5] | Drug metabolism [6] |
| --- | --- | --- | --- | --- | --- | --- |
| CN[C@@H]1[C@H](O)[C@H](NC)[C@H]2O[C@]3(O)[C@H](O[C@@H]2[C@H]1O)O[C@H](C)C[C@H]3NC(=O)Cc1ccc(O)cn1 | 1.13 | Active | Active |  |  |  |
| CO[C@H]1/C=C/O[C@@]2(C)Oc3c(C)c(O)c4c(O)c(c(/C=N/N5CCN(C)CC5)c(O)c4c3C2=O)NC(=O)/C(C)=C\C=C\[C@H](C)[C@H](O)[C@@H](C)[C@@H](O)[C@@H](C)[C@H](OC(C)=O)[C@@H]1C [RIFAMPIN] |  |  |  | 1.21 |  |  |
| CN[C@@H]1[C@H](O)[C@H](NC)[C@H]2O[C@]3(O)[C@H](O[C@@H]2[C@H]1O)O[C@H](C)C[C@H]3NC(=O)Cc1ccc(OP(=O)(O)O)cn1 | 1.11 | Active |  |  | metabolite_detected | metabolite_detected |
